Sampled rows, rich in hits. Any-hit rate of the full collection: about 2.8%.
pPAFAH FP inh = pPAFAH enzyme inhibitors, primary screen, biochemical, fluorescence polarization, human; Platelet-activating factor acetylhydrolase (Homo sapiens), Q13093; recombinant pPAFAH, FP-rhodamine probe fluorescence polarization; inhibition, % at 3.39 µM; 330,000 compounds, 1.5% hits;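 active = inhibition above the mean inhibition across the screen plus 3 SD, cut at about 25% in these data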;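 also: inhibitors block binding of the rhodamine activity-based probe so polarization drops; 0% = enzyme with DMSO and 100% = wells lacking pPAFAH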
Target sequence (Q13093 whole entry, looked up): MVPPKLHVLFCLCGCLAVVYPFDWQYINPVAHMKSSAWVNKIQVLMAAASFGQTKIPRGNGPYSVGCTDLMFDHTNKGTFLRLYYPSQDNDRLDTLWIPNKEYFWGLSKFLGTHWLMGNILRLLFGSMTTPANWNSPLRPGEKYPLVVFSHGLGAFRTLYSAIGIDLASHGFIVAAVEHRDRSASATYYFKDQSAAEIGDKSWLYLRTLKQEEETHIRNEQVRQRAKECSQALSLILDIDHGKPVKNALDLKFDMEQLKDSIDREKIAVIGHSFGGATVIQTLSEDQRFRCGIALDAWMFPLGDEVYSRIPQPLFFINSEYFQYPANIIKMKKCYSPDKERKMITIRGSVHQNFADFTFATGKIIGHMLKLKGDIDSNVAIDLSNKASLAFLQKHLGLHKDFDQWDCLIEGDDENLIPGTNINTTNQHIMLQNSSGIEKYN
ASAP1 inh = inhibitors of human ASAP1 ArfGAP activity, primary screen, biochemical, fluorescence polarization | ASAP1-stimulated ARF1 GTP hydrolysis, GDP FP detection | 360,000 compounds, 0.19% hits | inhibition, % at 16.5 µM | Arf-GAP with SH3 domain, ANK repeat and PH domain-containing protein 1 (Homo sapiens), … | AID 624377, 2012; in the data active = inhibition above about 25%;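 also: 0% = vehicle with enzyme and substrate and 100% = no enzyme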
ARFGAP1 inhibitor = inhibitors of rat ARFGAP1 GAP activity, primary screen, biochemical, fluorescence polarization, GDP tracer | ADP-ribosylation factor GTPase-activating protein 1 (Rattus norvegicus), Q62848 | Arfgap1-stimulated ARF1 GTP hydrolysis, GDP FP detection | inhibition, % at 16.5 µM | 360,000 compounds, 0.26% hits | AID 651572, 2012;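 active = inhibition above a per-plate limit, mean inhibition of low control wells plus 3 SD, cut at about 25% in these data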;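 also: 0% = DMSO wells with enzyme and 100% = wells lacking Arfgap1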
Target sequence (Q62848 1-136 limits assumed): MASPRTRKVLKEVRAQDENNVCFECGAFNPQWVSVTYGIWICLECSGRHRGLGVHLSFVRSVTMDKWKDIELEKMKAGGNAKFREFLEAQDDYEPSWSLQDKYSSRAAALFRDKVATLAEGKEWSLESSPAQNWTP
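System: truncated rat Arfgap1 GAP domain / Medium: HEPES-based buffer, pH 7.5 / Also added: N-terminally truncated human ARF1-GTP substrate / Incubation: enzyme reaction 120 min at 25 °C after 20 min preincubation / Measured by: FP of antibody-bound GDP Alexa 633 tracer, ex 620/em 688 nm / Replicates: singlicate, each compound tested once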
PAFAH2 FP inh = PAFAH2 enzyme inhibitors, primary screen, biochemical, fluorescence polarization, human; AID 492956, 2010; recombinant PAFAH2, FP-rhodamine activity probe; Platelet-activating factor acetylhydrolase 2, cytoplasmic (Homo sapiens), Q99487; inhibition, % at 3.39 µM; 340,000 compounds, 0.99% hits;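 active = inhibition above the mean over all tested compounds plus 3 SD, cut at about 30% in these data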;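 also: inhibitors block probe labeling of enzyme so polarization drops; 0% = enzyme with DMSO and 100% = wells lacking PAFAH2 protein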
PAFAH1B3 inh = PAFAH1B3 enzyme inhibitors, primary screen, biochemical, fluorescence polarization, human | Platelet-activating factor acetylhydrolase IB subunit alpha1 (Homo sapiens), Q15102 | recombinant PAFAH1B3, FP-rhodamine probe | inhibition, % at 3.39 µM | 340,000 compounds, 0.28% hits;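 active = inhibition above the screen-wide average of all tested compounds plus 3 SD, cut at about 25% in these data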;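 also: 0% = enzyme with DMSO only and 100% = wells lacking PAFAH1B3 protein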
PAFAH1B2 inh = PAFAH1B2 enzyme inhibitors, primary screen, biochemical, fluorescence polarization, human; 340,000 compounds, 1.2% hits; Platelet-activating factor acetylhydrolase IB subunit alpha2 (Homo sapiens), P68402; AID 492953, 2010; recombinant PAFAH1B2, FP-rhodamine activity probe; inhibition, % at 3.39 µM;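 active = inhibition above the mean of all tested compounds plus 3 SD, cut at about 24% in these data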;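 also: 0% = enzyme with DMSO and 100% = wells lacking PAFAH1B2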
PAFAH2 FP conf = PAFAH2 enzyme inhibitors, confirmation, biochemical, fluorescence polarization, human. shares compounds with PAFAH2 FP inh. recombinant PAFAH2, FP-rhodamine activity probe. inhibition, % at 3.39 µM. 2,300 compounds, 65% hits. AID 493030, 2011;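 active = mean inhibition over three repeats above a set limit taken from the earlier primary screen, cut at about 30% in these data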;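 also: inhibitor blocks binding of rhodamine activity probe so polarization falls; 0% = enzyme with DMSO and 100% = wells lacking PAFAH2 protein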
Starred values were filed as active, the others as inactive; · = no result given.

SMILES | pPAFAH FP inh | ASAP1 inh | ARFGAP1 inhibitor | PAFAH2 FP inh | PAFAH1B3 inh | PAFAH1B2 inh | PAFAH2 FP conf
COc1cc(=O)n(C)c2ccccc12 | -3.0 | 4.1 | -9.7 | 6.1 | 6.4 | 0.8 | ·
CN(C)S(=O)(=O)c1ccc(C(=O)N2CCN(S(=O)(=O)c3ccc4c(c3)OCCO4)CC2)cc1 | · | 5.5 | 0.4 | 45.5* | 0.1 | -1.0 | 41.1*
CCCS(=O)(=O)c1ccc(COC(=O)c2ccc(NC(C)=O)cc2)cc1 | -2.2 | 7.1 | 12.5 | 30.2* | 8.9 | -3.6 | 23.9
COC(=O)C1=C(C)N(C)C(=NCc2ccccc2C(F)(F)F)NC1c1ccc(Cl)cc1 (centres undefined) | · | 7.1 | -3.5 | · | · | · | ·
O=C(COC(=O)C1CC1)Nc1ccc([N+](=O)[O-])cc1C(F)(F)F | 13.3 | -0.2 | 12.0 | 53.0* | 4.8 | -3.6 | 44.6*
CN(C)c1ccc(C(=O)OCC(=O)Nc2ccc(N3CCOCC3)cc2)cc1 | 4.5 | -1.0 | -14.6 | 49.5* | 9.7 | 2.4 | 35.4*
COc1ccc(-n2c(C)cc(C(=O)Cn3nnc4ccccc4c3=O)c2C)cc1 | -1.3 | -6.9 | -6.4 | 72.6* | 10.4 | -4.9 | -2.1
O=C(N/N=C/c1ccc(O)cc1)c1[nH]c2ccc(Br)cc2c1-c1ccccc1 | 8.3 | 12.1 | 1.2 | -13.5 | 3.6 | -2.7 | ·
CC1=CC(C)(C)NC(=S)N1CCO | · | -6.9 | -4.6 | -2.0 | 5.0 | 7.1 | ·
CCS(=O)(=O)c1cc([N+](=O)[O-])c(Sc2ccccc2NC(C)=O)s1 | 3.2 | 4.2 | -0.7 | 11.4 | 6.2 | 5.7 | ·
COc1cc(/C=C/C(=O)OCC(=O)NCC2CCCO2)ccc1OCC#N (centres undefined) | 4.4 | 12.2 | 7.2 | 43.4* | 1.8 | 3.9 | 29.9*
COc1ccc(C2=NN(C(=O)COC(=O)c3ccc(S(C)(=O)=O)c([N+](=O)[O-])c3)C(c3ccco3)C2)cc1 (centres undefined) | -7.0 | 2.5 | 9.3 | -20.8 | -23.2 | -13.1 | ·
Cc1cc(=O)n2[nH]c(SCc3c(F)cccc3Cl)nc2n1 | -1.4 | -1.9 | 7.5 | 21.4 | -1.5 | 6.0 | ·
O=C(COC(=O)CC1CC2CCC1C2)NCc1ccccc1 (centres undefined) | 22.5 | -5.1 | 8.0 | 45.7* | 14.0 | 12.8 | 29.2
COc1ccc(CCn2c(SCC(=O)Nc3cc(C)on3)nc3ccccc3c2=O)cc1OC | 0.3 | -6.0 | 6.7 | -11.4 | 9.7 | 0.7 | ·
COc1ccc(-n2c(SCc3ccc([N+](=O)[O-])cc3)nnc2-c2ccccc2)cc1 | 3.3 | 1.8 | -4.9 | -3.7 | 12.0 | -3.9 | ·
Cc1ccc(S(=O)(=O)N2CCCCC2)cc1NC(=O)COC(=O)c1ccc(O)cc1 | 14.9 | -9.7 | -1.7 | 59.6* | 6.1 | 7.6 | 66.5*
O=C(COC(=O)c1cccc(S(=O)(=O)N2CCCCCC2)c1)Nc1ccccc1C(F)(F)F | 18.3 | 2.3 | 12.4 | 58.3* | 0.5 | 2.3 | 35.5*
O=C(COC(=O)c1ccc(F)c(S(=O)(=O)N2CCCCC2)c1)NCc1ccc(F)cc1 | 8.0 | 10.1 | 7.7 | 32.3* | 7.1 | 0.9 | 17.0
COc1ccc(C(=O)OCC(=O)Nc2ccc(F)cc2F)cc1OC | 10.2 | 14.0 | 2.2 | 76.2* | 4.5 | 4.5 | 72.5*
COc1cccc(-c2cnc3c(NC=O)cc(-c4ccccc4)cn23)c1 | · | -19.5 | -19.1 | · | · | · | ·
COc1cc(OC)c(C(=O)OCC(=O)NC2CCCCCCC2)cc1OC | 13.5 | -4.7 | 4.3 | 74.7* | 10.3 | 2.7 | 82.6*
O=C(COC(=O)c1cccc(S(=O)(=O)N2CCCCC2)c1)NC1CCCCC1 | 6.3 | 2.4 | 13.8 | 77.0* | 10.7 | 2.4 | 75.7*
CC(C)c1nnc(NC(=O)CC23CC4CC(CC(C4)C2)C3)s1 | -4.2 | 4.8 | 1.0 | 1.4 | 1.8 | 20.6 | ·
CC(C)C(Cl)=NOC(=O)Nc1ccc(S(N)(=O)=O)cc1 | · | 2.5 | -2.2 | 46.9* | 6.0 | 7.8 | 39.5*
SMILES | pPAFAH FP inh | ASAP1 inh | ARFGAP1 inhibitor | PAFAH2 FP inh | PAFAH1B3 inh | PAFAH1B2 inh | PAFAH2 FP conf
CCOc1ccc(C(C(=O)NC(C)(C)C)N(CCOC)C(=O)CCC(=O)Nc2nccs2)cc1 (centres undefined) | 1.2 | 0.7 | -8.8 | 3.6 | 7.0 | 2.4 | ·
Cc1ccc(CN2CCC=CS2(=O)=O)cc1 | · | -5.6 | -13.8 | · | · | · | ·
Oc1ccccc1C(=S)N1CCN(C(=S)c2ccccc2O)CC1 | -3.8 | -5.3 | -6.5 | 0.3 | 4.6 | 4.4 | ·
COc1cccc(CNC(=O)C2CSC3(C)CCC(=O)N23)c1 (centres undefined) | 2.9 | 2.5 | 2.8 | 0.4 | 6.9 | 0.2 | ·
COc1ccc(-c2csc(N)n2)cc1F | -3.5 | 5.3 | 6.1 | 8.6 | 8.4 | 1.2 | ·
CC(=O)Nc1ccc(C(=O)OCC(=O)c2ccc(F)cc2)cc1 | -9.3 | -5.8 | 14.1 | 38.1* | 5.4 | 5.4 | 35.8*
Cc1ccc(NC(=O)c2ccc(NS(=O)(=O)c3cccc4cccnc34)cc2)cc1 | 2.6 | · | · | -2.7 | 4.7 | -0.2 | ·
CCC(=O)Nc1ccc(C(=O)OCc2ccc(Cl)c(Cl)c2)cc1 | 0.3 | -6.8 | -0.2 | 36.1* | -2.4 | -1.6 | 46.8*
CCC(CC)NC(=O)COC(=O)c1ccc(OCC(=O)Nc2ccccc2OC)c(OC)c1 | -0.7 | -9.9 | -8.8 | 59.7* | 2.9 | -6.4 | 63.4*
CCN(CC)S(=O)(=O)c1ccc(/C=C/C(=O)OCC(=O)NNC(=O)c2ccc(OC)cc2)cc1 | 21.4 | 5.2 | -9.5 | 43.2* | 9.2 | 2.4 | 28.3
Cc1cc(C)n2nc(SCC(=O)Nc3ccc(F)cc3[N+](=O)[O-])nc2n1 | 5.3 | 2.5 | 4.9 | -5.3 | 11.2 | 1.8 | ·
Cc1ccc(NC(=O)COC(=O)c2sccc2C)cc1S(=O)(=O)N1CCOCC1 | 0.7 | -17.3 | -5.3 | 80.8* | 4.2 | -2.8 | 72.2*
CCOC(=O)NN1C(=O)c2ccccc2NC1c1cccs1 (centres undefined) | 2.7 | -9.8 | -9.5 | 5.7 | 3.5 | 7.6 | ·
CSc1nc(C)cc(OCNC(=O)c2cccs2)n1 | 5.0 | -9.6 | -5.2 | 53.9* | 10.3 | 1.3 | 50.9*
COc1cccc2sc(Nc3nnc(-c4ccc(F)cc4)o3)nc12 | 18.2 | 12.8 | -5.7 | 64.8* | 15.3 | 11.3 | 19.6
COc1ccc(NC(=S)N2CCC3CC2c2c(Cl)cccc23)c(OC)c1 (centres undefined) | · | 9.6 | 16.8 | · | · | · | ·

Bioassay records: PubChem, The Scripps Research Institute Molecular Screening Center
